# The list is not random: actives were taken first. Their share in the collection is about 3.5%.
# MEKK3 PB1 HTS = modulators of MEKK3-MEK5 PB1 binding, primary screen, biochemical, wildtype MEKK3, multiplex bead flow cytometry, Alexa488-MEK5 | bead-based flow cytometry, Alexa488-MEK5 binding to MEKK3; actives lie on both sides; 0 = blocked by unlabeled MEK5, 100 = vehicle | binding response (% of control), % at 10 µM | 290,000 compounds, 1.4% hits | AID 1529, 2009;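 active = binding response more than 3 SD above or below the average of its plate-row segment, actives on both sides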;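 note: Alexa488 bead fluorescence after subtracting the streptavidin-only scavenger bead signal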
# MEKK2 WT-MEK5 = modulators of MEK5 binding to wildtype MEKK2, primary screen, biochemical, multiplex bead flow cytometry, Alexa488-MEK5; 290,000 compounds, 1.1% hits; binding response (% of control), % at 10 µM; AID 1531, 2009; Alexa488-MEK5 binding to MEKK2 WT; actives lie on both sides; Mitogen-activated protein kinase kinase kinase 2 (Homo sapiens), Q9Y2U5; in the data active = binding response below about 67% or above about 130%
# WT yeast gro inh = growth inhibition of WT strain, primary screen, mitochondrial fusion inhibitor project, WT and mutant strains, chemical genetic. inhibition, % at 10 µM. mitochondrial fusion phenotypic screen. 190,000 compounds, 2.1% hits; in the data active = inhibition above about 58%; tested in S. cerevisiae
# MEKK2 mut-MEK5 = MEK5 binding signal on mutant MEKK2 PB1, primary screen, biochemical, multiplex bead flow cytometry, Alexa488-MEK5. 290,000 compounds, 0.35% hits. Alexa488-MEK5 binding to MEKK2 mutant. percent response, % at 10 µM. AID 1530, 2009; in the data active = percent response above about 24%, passing the limit was not always enough
# ABCG2 inh = ABCG2 efflux pump inhibitors, primary screen, multiplex with ABCB1, IgMXP3 cells, flow cytometry | inhibition, % at 6.6 µM | Broad substrate specificity ATP-binding cassette transporter ABCG2 (Homo sapiens), Q9UNQ0 | JC-1 efflux | 190,000 compounds, 0.1% hits;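 active = inhibition above 80%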
#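 Incubation: cells with compound and JC-1, 10 min at 25 °C, rotating, no wash / Test system: IgMXP3 (ABCG2) plus far-red-tagged CCRF-Adr (ABCB1) cells / Compound dosing: one concentration, 6.6 µM final / Also added: JC-1 fluorescent substrate / Evaluation: efflux inhibition in percent versus controls / Detection: flow cytometry, 530 nm JC-1 signal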
# ABCB1 inh = ABCB1 efflux pump inhibitors, primary screen, cell-based, multiplex, flow cytometry, ABCG2 counter-screen. ATP-dependent translocase ABCB1 (Homo sapiens), P08183. CCRF-Adr cells, JC-1 efflux. inhibition, % at 6.6 µM. 190,000 compounds, 0.067% hits; in the data active = inhibition above about 40%;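 note: higher value means more JC-1 retained so stronger ABCB1 efflux block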
# Target sequence (P08183 whole entry, looked up): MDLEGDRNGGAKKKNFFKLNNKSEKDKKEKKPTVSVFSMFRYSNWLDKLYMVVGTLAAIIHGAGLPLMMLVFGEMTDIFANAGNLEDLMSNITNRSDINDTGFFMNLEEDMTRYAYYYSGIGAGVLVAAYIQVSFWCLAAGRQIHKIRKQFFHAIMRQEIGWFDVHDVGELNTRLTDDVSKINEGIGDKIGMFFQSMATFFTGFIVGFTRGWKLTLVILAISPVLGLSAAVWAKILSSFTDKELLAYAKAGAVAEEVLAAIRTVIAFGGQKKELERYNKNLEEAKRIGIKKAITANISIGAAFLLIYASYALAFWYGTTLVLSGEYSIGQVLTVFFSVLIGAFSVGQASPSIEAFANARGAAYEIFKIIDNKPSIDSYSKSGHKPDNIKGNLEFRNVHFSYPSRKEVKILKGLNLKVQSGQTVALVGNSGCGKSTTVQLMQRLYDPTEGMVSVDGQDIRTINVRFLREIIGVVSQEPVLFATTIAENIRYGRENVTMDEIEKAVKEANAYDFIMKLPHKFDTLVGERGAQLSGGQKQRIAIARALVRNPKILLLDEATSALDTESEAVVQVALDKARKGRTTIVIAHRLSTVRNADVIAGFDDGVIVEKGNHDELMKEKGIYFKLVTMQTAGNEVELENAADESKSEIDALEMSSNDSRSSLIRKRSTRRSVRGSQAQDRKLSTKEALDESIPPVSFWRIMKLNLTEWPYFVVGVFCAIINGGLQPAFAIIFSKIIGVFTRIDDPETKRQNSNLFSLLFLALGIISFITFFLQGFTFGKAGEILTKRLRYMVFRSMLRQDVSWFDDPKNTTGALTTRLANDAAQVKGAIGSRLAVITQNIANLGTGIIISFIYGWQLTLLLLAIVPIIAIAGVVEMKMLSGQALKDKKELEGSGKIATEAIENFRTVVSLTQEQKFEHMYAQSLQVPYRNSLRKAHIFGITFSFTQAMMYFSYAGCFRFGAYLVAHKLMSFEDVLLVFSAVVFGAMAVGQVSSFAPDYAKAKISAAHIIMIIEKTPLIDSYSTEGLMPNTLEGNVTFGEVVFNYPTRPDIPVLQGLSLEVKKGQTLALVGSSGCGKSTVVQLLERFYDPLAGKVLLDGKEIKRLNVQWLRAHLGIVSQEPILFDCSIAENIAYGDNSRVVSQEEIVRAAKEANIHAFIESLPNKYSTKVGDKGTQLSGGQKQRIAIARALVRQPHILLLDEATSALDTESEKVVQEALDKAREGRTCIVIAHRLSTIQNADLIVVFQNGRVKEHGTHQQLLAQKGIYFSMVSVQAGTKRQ
# MEKK2wt confirm = modulators of MEK5 binding to wildtype MEKK2, confirmation, biochemical, single concentration, multiplex bead flow cytometry. Alexa488-MEK5 binding to MEKK2 WT; actives lie on both sides. binding response (% of control), % at 10 µM. 5,900 compounds, 2.4% hits. AID 1892, 2009. shares compounds with MEKK3 PB1 HTS; in the data active = binding response below about 16% or above about 210%; inactive = in between
# MEKK2mut-MEK5 = mutant MEKK2 PB1-MEK5 binding signal retest – biochemical, single concentration, multiplex bead flow cytometry, confirmation; 5,900 compounds, 2% hits; Alexa488-MEK5 binding to MEKK2 mutant; AID 1893, 2009; shares compounds with MEKK3 PB1 HTS; percent response, % at 10 µM; in the data active = percent response mostly above about 71%, no sharp cut-off; inactive = mostly below about 38%;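 note: higher means compound restores mutant binding toward wildtype level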
# MEKK3-MEK5 inh = MEKK3 wild-type PB1 binding to MEK5, inhibitors, confirmation, biochemical, bead multiplex flow cytometry, single concentration, wildtype; Alexa488-MEK5 binding to MEKK3; active compounds read low; 5,900 compounds, 1.8% hits; AID 1894, 2009; shares compounds with MEKK3 PB1 HTS; binding response (% of control), % at 10 µM;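 active = binding response below 72% of control, or above a set upper limit, though filed actives all read lower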;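 note: lower values mean stronger disruption of MEK5 binding to MEKK3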
# A number is an active result; – = inactive; ? = inconclusive; · = not tested or not shown; [ ] = remark or other dose.
SMILES,MEKK3 PB1 HTS,MEKK2 WT-MEK5,WT yeast gro inh,MEKK2 mut-MEK5,ABCG2 inh,ABCB1 inh,MEKK2wt confirm,MEKK2mut-MEK5,MEKK3-MEK5 inh
O=C1CN(CC(=O)Nc2cccc(Cl)c2Cl)c2ccccc2N1,–,–,–,–,–,–,·,·,·
COCCN1CCC(CNCc2cn(-c3cc(C)ccc3C)nc2-c2ccccc2)C1 (stereo not drawn),–,163,–,–,–,–,–,–,–
CC(C)NCC(O)Cn1c2c(c3ccccc31)CCc1c-2cnn1-c1ccccc1 (stereo not drawn),–,176,–,30,–,–,–,–,–
CCc1nc(NCC(C)C)c(C#N)c2c1COC(C)(C)C2,–,–,–,–,–,–,·,·,·
Cc1csc(NC(=O)CSc2nnc(NC(=O)COc3ccc(Cl)cc3)s2)n1,–,–,–,–,–,–,·,·,·
COc1ccc(NC(=O)c2cc3ccc(O)cc3o/c2=N\O)cc1,–,–,·,–,·,·,·,·,·
Cc1nnc(SCC(=O)c2ccc(Cl)cc2)s1,–,–,–,–,–,–,·,·,·
Cc1ccc(C(C)C)c(OCCNC(=O)c2ccccc2O)c1,–,–,·,–,·,·,·,·,·
CCOC(=O)c1c(C)n(-c2ccc(C)cc2)c2ccc(O)c(CN(C)C)c12,–,138,–,–,–,–,–,–,–
CCCn1cc(CN2CCCC(C(=O)c3ccc4c(c3)OCO4)C2)c(C)n1 (stereo not drawn),–,–,·,–,·,·,·,·,·
CCC1=Nc2cc(C(=O)NCCCOC(C)C)ccc2Sc2ccccc21,128,–,–,–,–,–,–,–,–
O=[N+]([O-])c1cc(C(F)(F)F)cc([N+](=O)[O-])c1NCCCNc1ccc([N+](=O)[O-])c2cccnc12,68[inhibitor],–,–,–,–,–,–,–,–
CCCNC(=O)CSc1nnc(C)s1,–,–,–,–,–,–,·,·,·
CC(=O)C1=C(C)NC(SCC(N)=O)=C(C#N)C1c1sccc1C (stereo not drawn),76.0[inhibitor],–,–,–,–,–,–,–,–
CCc1ccc(NC(=O)c2ccc3c(c2)C(=O)N(CCOC)C3Nc2ccc(CC)cc2)cc1 (stereo not drawn),–,–,–,–,–,–,·,·,·
Cc1ccc2nc(Cl)c3cc(C(=O)NCCCN4CCCC4)sc3c2c1,–,162.0,–,–,–,–,–,–,–
CCOC(=O)c1nn(-c2ccc(Cl)cc2)c(C)cc1=O,–,–,·,–,·,·,·,·,·
Cc1ccc(C(=O)N/C(=C\c2ccc(Br)cc2)c2nc(=S)[nH][nH]2)cc1,–,65.0[inhibitor],–,–,–,–,–,–,–
Cc1ccccc1CCN(C(=O)Cn1nnc2ccccc21)C(C(=O)NC(C)(C)C)c1ccsc1 (stereo not drawn),76[inhibitor],–,–,–,–,–,–,–,–
C=CCc1cccc([C@@H]2[C@@H](C)CC[C@H]3C(=O)N4[C@@H](c5cc(OC)c(OC)c(OC)c5)c5[nH]c6ccccc6c5C[C@H]4C(=O)N23)c1,?,?,–,–,–,–,·,·,·
CCN(CC)CCC(c1ccc(N(C)C)cc1)c1c(O)cc(OC)cc1OC (stereo not drawn),–,138.0,·,–,·,·,–,–,–
CCOC(=O)c1c(NC(=O)c2ccc(C)cc2)sc2c1CC(C)(C)NC2(C)C,–,138.0,–,–,–,–,–,–,–
COC(=O)CC1Oc2ccc(C)cc2NC1=O (stereo not drawn),16[inhibitor],19[inhibitor],–,–,–,–,–,–,–
COc1ccccc1CNCc1cccc(Oc2ccccc2)c1,–,–,–,–,–,–,·,·,·
COc1ccc(C(=O)NN/C(C)=C/C(=O)C(F)(F)C(F)(F)C(F)(F)F)cc1,130,–,–,–,–,–,–,–,–
SMILES,MEKK3 PB1 HTS,MEKK2 WT-MEK5,WT yeast gro inh,MEKK2 mut-MEK5,ABCG2 inh,ABCB1 inh,MEKK2wt confirm,MEKK2mut-MEK5,MEKK3-MEK5 inh
CC(NC(=O)c1ccco1)c1nc(-c2ccc(Cl)cc2)no1 (stereo not drawn),–,–,·,–,·,·,·,·,·
Cc1cccc(-c2ccc(NC(=O)C3CCN(CC4CC4)CC3)cc2)c1,–,159,·,35,·,·,–,–,–
CN(C)CCNC(=O)c1ccc2c(=O)n(Cc3ccc(Cl)cc3)c(=S)[nH]c2c1,–,138,·,25,·,·,–,–,–
O=C(NCCCn1ccnc1)c1cc(-c2ccc3c(c2)OCO3)on1,–,–,–,–,–,–,·,·,·
CCOC(=O)NC1(C(F)(F)F)NC(=O)N(C2CCCCC2)C1=O (stereo not drawn),–,-4.0[inhibitor],–,–,–,–,–,–,–
COc1ccc(NC(=O)N2CCN(c3cccc(C(F)(F)F)c3)CC2)cc1,0.0[inhibitor],0.0[inhibitor],–,–,–,–,–,–,–
Cc1nnc(NC(=O)c2cc(-c3ccncc3)nc3c(C)cccc23)s1,–,–,·,–,·,·,·,·,·
CCN1CCc2nc(NC(=O)c3ccc4c(c3)OCCO4)sc2C1,–,–,–,–,–,–,·,·,·
COc1ccc(-c2noc(-c3ccccc3C(=O)Nc3cccnc3)n2)cc1,–,–,–,26.0,–,–,–,–,–
CCOc1ccc(N(CC(=O)Nc2ccccc2C(=O)N2CCCC2)S(C)(=O)=O)cc1,–,–,·,–,·,·,·,·,·
CN(C)c1ncc(S(=O)(=O)c2ccccc2)c(-c2ccc(Cl)cc2Cl)n1,·,·,–,·,–,–,·,·,·
Cc1cccc(-c2nsc(SCC(=O)Nc3cc(C)on3)n2)c1,–,–,–,–,–,–,·,·,·
O=C(NCCCN1CCOCC1)/C(=C/c1ccco1)NC(=O)c1ccccc1,–,–,·,–,·,·,·,·,·
CCCC1/C(=N/O)CC(c2ccccc2)NC1c1ccccc1 (stereo not drawn),4.0[inhibitor],7.0[inhibitor],–,–,–,–,–,–,–
Cn1c(C(=O)NCCCN2CCN(c3ccccc3F)CC2)cc2c(=O)[nH]c3ccccc3c21,–,148.0,–,–,–,–,–,–,–
CN(Cc1ccccc1)S(=O)(=O)c1cccc(C(=O)O)c1,–,–,–,–,–,–,·,·,·
CCC(=O)N1CCN(c2ccccc2NC(=O)COc2ccc(C(C)C)cc2)CC1,–,–,·,–,·,·,·,·,·
N#Cc1c(N)sc(=S)c2c1CCCC2,–,66[inhibitor],–,–,–,–,–,–,–

# High-throughput results (PubChem BioAssay)
